Assay results from different studies.
Protocols differ between the studies behind these lines.
MTNR1B: Melatonin receptor type 1B (MTNR1B, Homo sapiens, UniProt P49286)
CDK7 with cyclin H: Cyclin-dependent kinase 7, with cyclin H (CDK7, Homo sapiens, UniProt P50613)
RIOK3: Serine/threonine-protein kinase RIO3 (RIOK3, Homo sapiens, UniProt O14730)
BAZ1A: Bromodomain adjacent to zinc finger domain protein 1A (BAZ1A, Homo sapiens, UniProt Q9NRL2)

Structure (SMILES) | target | test | test system | setting | endpoint | value
CCc1ccc2scc(CCNC(C)=O)c2c1 | MTNR1B | β-arrestin recruitment, agonist | MT2 | 90 min | Emax | 75%
COc1cc2c(cc1OC)[C@@H]1Cc3ccc(OC)c(OC)c3CN1CC2 | CDK7 with cyclin H | enzyme activity, inhibitor, ADP detection | – | 10 µM | inhibition | -19%
Cc1ccc(C(=O)Nc2ccc(CN3CCN(C)CC3)c(C(F)(F)F)c2)cc1C#Cc1cnc2cccnn12 | RIOK3 | enzyme activity, inhibitor | – | 23.5 nM | remaining activity | 93%
Nc1ncnc2occ(-c3ccc(NC(=O)Nc4cc(C(F)(F)F)ccc4F)cc3)c12 | RIOK3 | cell-free assay, inhibitor | – | 20 µM | remaining signal | 89%
Oc1ccc(-c2nc(-c3ccncc3)c(-c3ccc(F)cc3)[nH]2)cc1 | BAZ1A | thermal stability, DSF | – | 10 µM | ΔTm | 0.34 °C
O=c1cc(CO)occ1O | CDK7 with cyclin H | enzyme activity, inhibitor, ADP detection | – | 10 µM | inhibition | 21.3%
CCC(=O)NC1Cc2ccccc2C(c2ccccc2)C1 (stereo not shown) | MTNR1B | GTPγS binding, agonist, radiometric | – | cell membranes | Emax | 34%
C=C1CC[C@@H]2[C@](C)(CO)[C@H](O)CC[C@@]2(C)[C@@H]1C/C=C1/C(=O)OC[C@H]1O | CDK7 with cyclin H | enzyme activity, inhibitor, ADP detection | – | 10 µM | inhibition | 34.6%
C[S+]([O-])c1ccc(-c2nc(-c3ccncc3)c(-c3ccc(F)cc3)[nH]2)cc1 (stereo not shown) | BAZ1A | thermal stability, DSF | – | 10 µM | ΔTm | 1.03 °C
COc1cc2c(CCNC(C)=O)c[nH]c2cc1I | MTNR1B | β-arrestin recruitment, agonist | MT2 | 90 min | Emax | 101%
CN(C)C1CCN(CC#Cc2nn(C3CCCC3)c3nc(NCc4ccccc4)ncc23)C1 (stereo not shown) | Death-associated protein kinase 1 (DAPK1, Homo sapiens, UniProt P53355) | enzyme activity, inhibitor, FRET | – | 10 µM | inhibition | 7%
COc1ccc2ncn(CCNC(C)=O)c2c1 | MTNR1B | β-arrestin recruitment, agonist | MT2 | – | Emax | 75%
COc1ccc2cc3[n+](cc2c1OC)CCc1cc2c(cc1-3)OCO2 | CDK7 with cyclin H | enzyme activity, inhibitor, ADP detection | – | 10 µM | inhibition | 22.3%
